# Bioassay records: PubChem, several laboratories
# Compounds with a hit are over-represented: about 3.7% of the library has one in this group of screens.
# MC4R antagonist: MC4R antagonists of cAMP signaling, primary screen, cell-based, TR-FRET, antagonist arm of biased-ligand search | 0.48% of 360,000 active | AID 540295, 2011 | MC4R-expressing cells, MTII-stimulated cAMP, LANCE TR-FRET | inhibition, % at 6.5 µM | Melanocortin receptor 4 (Homo sapiens), P32245;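 active = inhibition above its plate's cutoff, the mean of tested wells on that plate plus 3 SD, cut at about 29% in these data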;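 note: 0% = Melanotan II alone and 100% = Melanotan II plus saturating MCL0020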
#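 System: U2OS-MC4R stable cell line; Technique: Eu-cAMP/anti-cAMP TR-FRET, emission 671 nm; Repeats: single well per compound; Also added: Melanotan II; Dosing: one concentration, 6.5 µM nominal; Schedule: 30-min compound, 1-h challenge, 1-h detection, room temperature.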
# MC4R barr agon: MC4R agonists recruiting beta-arrestin, primary screen, cell-based, luminescence, agonist arm of biased-ligand search; Melanocortin receptor 4 (Homo sapiens), P32245; U2OS MC4R beta-arrestin complementation; percent of melanotan II response, DMSO zero; activation, % at 8.9 µM; 0.98% of 360,000 active;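 active = activation above a per-plate cutoff, the mean activation of sample wells on that plate plus 3 SD, cut at about 8% in these data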
# Granule exo inh: LAMP-1 surface exposure blockers, TALL-104 cells – cell-based, flow cytometry, MLPCN library, primary screen. TALL-104 LAMP-1 surface exposure; cells stimulated with thapsigargin and PMA. inhibition, % at 10 µM. 0.66% of 360,000 active. AID 651702, 2012;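 active = inhibition above about 55%, limit read from the data; inconclusive = no clear call, values can overlap the other calls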
# Myeloid diff 2: induction of myeloid progenitor differentiation, primary screen, cell-based, flow cytometry, MLPCN library; ER-HoxA9 myeloid progenitors, lysozyme-GFP differentiation; calls only at 10 µM; 1% of 360,000 active; AID 624256, 2012;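 active = normalized GFP-positive differentiation at or above the plate's own cutoff, the solvent-only control mean plus 3 SD; inconclusive = no clear call, values can overlap the other calls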;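 note: cells exposed to compound for four days before flow analysis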
# EBI2 block: EBI2 receptor antagonists, beta-arrestin recruitment, primary screen, cell-based, luminescence, 7a,25-OHC stimulation, uHTS; 7a,25-OHC stimulated; inhibition, % at 5 µM; G-protein coupled receptor 183 (Homo sapiens), P32249; 0.81% of 360,000 active; in the data active = inhibition above about 38%;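 note: enzyme fragment complementation signal reports receptor beta-arrestin coupling in cells; 0% = agonist plus DMSO wells and 100% = wells without agonist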
# Target sequence (P32249 whole entry, looked up, the tested form may be a part): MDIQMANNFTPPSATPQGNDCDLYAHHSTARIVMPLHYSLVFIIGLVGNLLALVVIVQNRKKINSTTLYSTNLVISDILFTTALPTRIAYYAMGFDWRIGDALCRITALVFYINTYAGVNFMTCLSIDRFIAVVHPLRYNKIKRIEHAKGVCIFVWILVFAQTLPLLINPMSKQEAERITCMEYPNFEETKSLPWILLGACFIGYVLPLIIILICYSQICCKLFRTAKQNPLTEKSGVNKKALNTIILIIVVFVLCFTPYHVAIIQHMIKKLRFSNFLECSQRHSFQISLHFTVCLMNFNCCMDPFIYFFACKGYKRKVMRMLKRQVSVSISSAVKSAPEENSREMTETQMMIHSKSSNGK
# An asterisk follows results filed as active; i = inactive; ? = inconclusive; . = no result given; + = active, no number; ! = not confirmed by another sample.
SMILES,MC4R antagonist,MC4R barr agon,Granule exo inh,Myeloid diff 2,EBI2 block
COc1ccccc1-n1c([S-])c(C(=O)Nc2ccccc2C(F)(F)F)[n+]2ccc(C(=O)NCCO)cc12,3,-2,63*,i,5
O=C1C=CN(C2OC(CO)C(O)C2O)C(=O)C1 (stereo not drawn),11,1,7,+,8
CCOC(=O)C1=C(CSc2nc(-c3ccccc3)ccc2C#N)OC(N)=C(C#N)C1c1cccnc1 (stereo not drawn),22,-1,1,+,28
O=C(Nc1ccc(N=Nc2ccccc2)cc1)c1ccc(Cl)cc1Cl,-17,0,-2,i,-1
O=c1c(OC2OC(CO)C(O)C(O)C2OC2OC(CO)C(O)C(O)C2O)c(-c2ccc(O)cc2)oc2cc(O)cc(O)c12 (stereo not drawn),3,-1,4,i,-2
CCOC(=O)C(=O)Nc1cc(C)on1,5,0,-1,i,-8
Cc1cc(NC(=O)CSc2nnc(C)n2C)no1,4,-1,11,i,-1
Cc1ccc2nc(-c3ccc(NC(=O)CSc4ccccc4)cc3)[nH]c2c1,10,9.0*,16,i,11
Nc1nonc1-n1nnc(C(=O)N/N=C/c2cccc(Cl)c2)c1CSc1ccc(Cl)cc1,10,2,3,i,2
O=C(C#Cc1cccc([N+](=O)[O-])c1)c1ccccc1,26,-3,70*,i,19
COc1cc(/C=C2/SC(=S)N(Cc3ccccc3)C2=O)ccc1OCC(=O)O,0,-1,-15,i,3
CC(C)(Oc1ccc(Cl)cc1)C(=O)NNC(=O)c1ccc(Br)o1,8,-4,4,i,-5
Cc1cccc(NC(=O)CCCN2C(=O)c3cccc4cccc(c34)C2=O)c1,0,3,-6,i,4
COc1cccc(C(O)c2ncc(-c3ccccc3Cl)[nH]2)c1 (stereo not drawn),-3,-2,0,i,-9
NCCCC(N)(C(=O)O)C(F)F (stereo not drawn),4,-1,-2,+,1
CCN(CC)CCNC(=O)C12CC3CC(CC(C3)C1)C2,0,-1,-2,+,4
CCOc1cc(C2c3c(oc4ccccc4c3=O)C(=O)N2c2nccs2)ccc1O (stereo not drawn),-4,9.5*,2,i,-5
COc1ccc(-c2nnc3ccc(SCC(=O)Nc4nccs4)nn23)cc1OC,10,-1,-5,i,-5
CCSc1nnc(-c2c[nH]c3ccccc23)o1,3,-1,-25,i,3
O=C(Sc1cccc2cccnc12)c1ccccc1Br,-6,-3,46,.,49*
CC[C@]12c3[nH]c4cc(-c5ccco5)ccc4c3CCN1C(=O)[C@@H](CC(=O)NCCCn1ccnc1)C[C@@H]2C(=O)N1CCN(C(=O)C2CC2)CC1,-1,0,-1,+,-8
Fc1ccc(COc2ccc(Br)cc2CNCc2ccncc2)cc1,2,2,1,i,14
Cc1c(N2C(=O)/C(=C\c3ccccc3O)SC2=S)c(=O)n(-c2ccccc2)n1C,24,0,25,i,3
CCCn1c(C)cc(C(=O)COC(=O)c2cc(=O)[nH]c3ccccc23)c1C,-4,8.9*,-13,i,2
Cc1ccc(S(=O)(=O)Nc2c(C)nn(C)c2C)c(C)c1,2,-3,17,i,-7
SMILES,MC4R antagonist,MC4R barr agon,Granule exo inh,Myeloid diff 2,EBI2 block
C=C[C@@H]1c2cc(C)ccc2N(S(=O)(=O)c2ccc(C)cc2)[C@H](c2ccc(OC(C)=O)cc2)C1(C#N)C#N,-1,-1,55,+,8
O=C(OCCOc1ccc(Br)cc1)c1ccc(Cl)nc1,26,9.2*,0,?,-7
CNc1nc(N)nc(OC(C(F)(F)F)C(F)(F)F)n1,-1,-4,-1,i,0
CC(SC(C)C(=O)NN=Cc1cccc(F)c1)C(=O)NN=Cc1cccc(F)c1 (stereo not drawn),2,2,37,i,-1
CC(CNc1nc2ccc(Cl)cc2n2cnnc12)c1ccccc1 (stereo not drawn),-5,2,2,i,6
C/C(CCc1oc2ccccc2c1-c1ccc(C)o1)=N/O,-2,1,74*,i,15
CCCc1c(-c2ccc(F)cc2F)ncn1Cc1cccc(-c2ccccc2)c1,.,.,35,i,-4
CCOC(=O)C1=C(C)Nc2ccccc2N=C1NC(=O)C1CCN(C(=O)c2ccccc2C)CC1,16,0,1,i,-6
C[C@@H]1CCCN1[C@H]1CS(=O)(=O)N[C@@H]1COCc1ccccc1,.,.,0,i,-4
CN(C(=O)c1ccc(NC(=O)Cc2ccc(NC(=O)C3CCCN(C(=O)C4CCCC4)C3)cc2)cc1)C1CC1 (stereo not drawn),2,0,-5,+,2
Cc1ccsc1C=Nc1ccc(O)cc1,-11,-2,2,i,45*
COc1ccc(/C=C2\SC(=S)N(CCCC(=O)N3CCCCC3CCO)C2=O)cc1 (stereo not drawn),-3,-2,-1,+,13
Cc1ccc(NC(=O)NCCSc2ccc(C)cc2)cc1,12,8.5*,-4,i,7
CC(=O)NS(=O)(=O)c1ccc2c(c1)C(=O)c1cc(S(=O)(=O)NC(C)=O)ccc1-2,15,2,5,i,-11
N#C/C(=C/c1cn(-c2ccccc2)nc1-c1cccc(OCc2ccc(F)cc2)c1)C(=O)NCCCn1ccnc1,7,-3,38,i,35
CCOC(=O)C1(CCOc2ccccc2)CCN(Cc2ccc(O)c(Cl)c2)CC1,6,1,3,i,-6
O=C1C=CC(=O)N1c1ccccc1N1C(=O)C=CC1=O,37*,-4,5,i,25
COCCNc1nc(NCC2CCCCC2)c2sc(-c3ccccc3)cc2n1,11,4,53,i,29
CN(C)c1ccc(C(=N)Cc2ccc3ccccc3n2)cc1,7,-1,-1,+,-7
CCOC(=O)c1ccc(N=c2sc(C(=O)OC)cc(=O)n2Cc2ccc3c(c2)OCO3)cc1,16,2,-1,i,73*
CC[C@]12C(=O)N(C)C[C@H]([C@@H]3C(=O)N(Cc4ccccc4)C(=O)[C@@H]31)N2C(=O)c1ccccc1,-2,-1,3,+,-3
CCn1cc([N+](=O)[O-])c(C(=O)N2CCCC2)n1,3,0,-2,+,-14
O=S(=O)(N/N=C1/CC(c2ccccc2)Oc2ccccc21)c1ccccc1 (stereo not drawn),1,1,-4,+,7
